MT stabilizer = microtubule stabilizers in HeLa cells, primary screen, imaging, high-content imaging; actives 0.83% (n = 200,000); HeLa tubulin immunostaining HCS, 24 h; share of cells brighter than vehicle mean+2SD; % tubulin-high responders, % at 10 µM; AID 2205, 2009;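 active means plate Z-score above 3 for both tubulin-high and condensed-nucleus cell shares, with cell loss under 80%, at 10 µM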;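 further: anti alpha tubulin signal scored within the nucleus-defined area of each cell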
Dynein cargo inh = inhibitors of GR-EGFP nuclear translocation, primary screen, dynein cargo transport inhibitor project, imaging, high-content, 3617.4 mouse cells; AID 1381, 2008; z-score, hits read low; actives 0.47% (n = 220,000); test concentration mostly 20 µM; stimulated with dexamethasone, 1 µM; stronger effect = lower value;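 active means plate z-score of nuclear minus cytoplasmic receptor signal below a set negative limit, without overly bright fluorescence or cell loss, cut at about -3.5 in these data, passing the limit was not always enough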;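 further: z-score of nuclear minus cytoplasmic ring GR-EGFP intensity difference per well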
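Buffer or medium – tet-free medium with charcoal-stripped serum · Signal – automated 10x imaging of fixed Hoechst-stained cells · Also added – dexamethasone agonist, 1.0 µM final, for 30 min · Incubation – induction 48 h, compound 1 h, agonist 30 min · Read-out – GR-EGFP nuclear translocation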
bCat nuc transl = modulators of beta-catenin nuclear translocation, primary screen, imaging, HeLa cells, immunofluorescence, high-content; nuclear translocation activity, % at 5 µM; actives 0.3% (n = 190,000);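 active means nuclear translocation activity above 50% at 5 µM, with a well cell count of 50 or more; inconclusive means wells under 50 cells across six images, flagged as toxic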;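 further: per-cell ratio of nuclear to cytoplasmic median beta-catenin stain intensity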
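test system = HeLa cells, endogenous beta-catenin | dosing = single 5 µM dose plus 0.02–20 µM confirmation series | times = compound treatment 24 h, 37°C, 5% CO2 | technique = beta-catenin immunofluorescence imaging with DAPI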
Lmaj promast = Leishmania major promastigote growth inhibition, primary screen | actives 9% (n = 200,000) | inhibition, % at 10 µM | Leishmania major promastigotes, resazurin fluorescence viability; in the data active means inhibition above about 50%;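 further: promastigotes grown with compound for 44 hours at 28 °C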
HSV replic up = enhancers of HSV replication in host cells, fold increase, host cell viability | HSV replication augmentation in cells | maximum fold increase | actives 0.005% (n = 220,000); in the data active means maximum fold increase above about 1.5; inconclusive means no clear call, values can overlap the other calls; tested in PC3 cells
Numbers stand for hits; . = inactive; ? = inconclusive; / = no result shown. This is a sample that favours compounds with a hit; in the whole collection about 8.9% have one here.

SMILES	MT stabilizer	Dynein cargo inh	bCat nuc transl	Lmaj promast	HSV replic up
COc1cc2c(cc1OC)-c1c(OC)c(OC)cc3c1C(C2)N(C)CC3 (centres undefined)	.	.	.	.	.
CCOC(=O)Cn1cc(C(=O)c2ccccc2F)c2ccccc21	.	.	.	.	.
O=C1NC(=O)N(Cc2ccc(F)cc2)C(=O)/C1=C\c1ccc(N2CCCC2)cc1	/	.	.	/	.
Cc1cccc(OCC(=O)N2CCN(Cc3ccc([N+](=O)[O-])cc3)CC2)c1	.	.	.	58	.
CN1CCN(c2ccc([N+](=O)[O-])c(N3CCCCC3)c2)CC1	.	.	.	94	.
C=C(COC(C)=O)CC1CC(O)[C@]2(C)OC3CC4OC5C[C@]6(C)O[C@]7(C)CCC8OC9C[C@]%10(C)OC%11C(C)=CC(=O)OC%11CC%10OC9C[C@@H](C)C8OC7CC6O[C@]5(C)C/C=C\C4OC3CC2O1 (some centres undefined)	/	.	.	/	.
Cc1ccc(OCC(=O)Nc2ccc(Cl)cc2C(=O)c2ccccc2)cc1	.	.	.	.	.
Cc1c(C=O)c2ccccc2n1Cc1ccc([N+](=O)[O-])cc1	.	.	.	.	.
C=CCN1C(=O)NC(=O)/C(=C/c2cc3c4c(c2)CCCN4CCC3)C1=O	.	.	.	93	.
CSc1ncc(CN2CCCC(C(=O)c3ccccc3SC)C2)cn1 (centres undefined)	/	.	.	/	.
N#Cc1ccc(OCC(=O)N2CCN(Cc3ccc4c(c3)OCO4)CC2)cc1	.	.	.	76	.
CC(C)CC1C(C#N)=C(N)Oc2c1c(=O)oc1ccccc21 (centres undefined)	.	.	/	.	.
COc1ccc(OCC(=O)N2CCN(Cc3ccc(SC)cc3)CC2)cc1	.	.	.	84	.
CCCCOc1ccc(CCN)cc1Cl	.	.	.	89	.
CC(C)CC(=O)NC(Oc1ccc(Cl)cc1)C(Cl)(Cl)Cl (centres undefined)	.	.	.	.	.
O=C(COc1ccccc1)N1CCN(CC2CC3C=CC2C3)CC1 (centres undefined)	.	.	.	91	.
CSc1ccc(C(=O)C2CCCN(CCCn3cccn3)C2)cc1 (centres undefined)	.	.	.	86	.
COc1ccc(/C=C2/C(=O)NC(=S)N(C3CC3)C2=O)cc1CN1C(=O)c2ccccc2C1=O	.	-3.6	.	.	.
COc1ccc(C2NCc3ccccc3-n3cccc32)cc1 (centres undefined)	.	.	/	.	.
Fc1ccc(C2=CCN(C(c3ccc(Cl)cc3)c3nnnn3Cc3ccccc3)CC2)cc1 (centres undefined)	.	.	.	.	.
Cc1ccnc(-n2c(C)cc(C=C3C(=O)N(C)C(=S)N(C)C3=O)c2C)c1	.	.	.	51	.
O=C(c1ccccc1F)c1cn(Cc2ccccc2)c2ccccc12	.	.	.	54	.
COc1cc2c(cc1O)C[C@H]1NCCc3cc4c(c-2c31)OCO4	.	.	.	99	.
COc1cc2c(cc1OC)-c1c3c(cc4c1[C@@H](C2)N(C)CC4)OCO3	.	.	/	97	.
CCN1/C(=C\C=C\C2=[N+](CC)c3ccccc3C2(C)C)C(C)(C)c2ccccc21	.	.	/	99	/
SMILES	MT stabilizer	Dynein cargo inh	bCat nuc transl	Lmaj promast	HSV replic up
CC(=O)N1CCC2(CC1)CC(=O)c1cc(OCC(=O)N3CCN(C)CC3)ccc1O2	.	.	.	.	.
COc1ccc(CCNCc2ccc(F)cc2)cc1OC	.	.	.	50	.
CN1CCN(C(=O)COc2ccc(N(C)S(=O)(=O)c3ccc(F)cc3)cc2)CC1	.	.	.	.	.
CN(C)c1ccc(/C=C/c2cc[n+](C)c3ccccc23)cc1	.	.	.	100	.
CN1CCN(c2ccc([N+](=O)[O-])c(N)c2)CC1	.	.	.	52	.
Cc1[nH]c2c(Cl)cccc2c1CCN	.	.	.	56	.
CC/C(=N\Nc1ccccc1)c1c(O)n(C)c(=O)n(C)c1=O	.	.	.	61	.
OC(COCc1ccc(Cl)cc1)CN1CC=C(c2ccccc2)CC1 (centres undefined)	.	.	.	88	.
O=C1NC(=O)N(Cc2ccc(F)cc2)C(=O)/C1=C\c1ccc([N+](=O)[O-])s1	/	-5	.	/	?
COc1ccc(OCC(=O)N2CCN(Cc3ccc4c(c3)OCO4)CC2)cc1	.	.	.	64	.
Cc1ccc(CN2C3CCCC2CC(NC(=O)Nc2cccc(F)c2)C3)cc1 (centres undefined)	.	.	.	96	.
O=c1c2ccccc2nc(/C=C/c2ccc3c(c2)OCO3)n1-c1cccc(O)c1	.	.	.	.	.
O=S(=O)(c1ccc(Cl)cc1)N1CCCCC1c1cccnc1 (centres undefined)	.	.	.	.	.
O=C(/C=C/c1ccc2c(c1)OCO2)c1c(O)n(CCc2ccccc2)c(=O)[nH]c1=O	/	.	.	/	.
Cn1ccc(NC(=O)CCl)n1	.	.	.	.	.
O=C(c1csc2c1CCCCC2)N1CCC2(CC1)OCCO2	.	.	.	.	.
CN1CCCC(C(=O)c2ccccc2)C1 (centres undefined)	.	.	.	.	.
COc1ccccc1OCC(=O)N1CCN(Cc2ccc3c(c2)OCO3)CC1	.	.	.	.	.
COc1cc(/C=C/C(=O)c2c(O)n(CCc3ccccc3)c(=O)[nH]c2=O)ccc1O	.	.	.	89	.
CCOC(=O)C1=C(N)OC2=C(C(=O)CCC2)C12C(=O)N1c3c(ccc(C)c32)C(C)=CC1(C)C (centres undefined)	.	.	.	79	.
Nc1cc(N2CCNCC2)ccc1[N+](=O)[O-]	.	.	.	.	.
O=C(c1cc2c(s1)-c1ccccc1OC2)N1CCC2(CC1)OCCO2	54	.	.	.	/
CSc1ccc(C(=O)C2CCCN(Cc3cnc(SC)nc3)C2)cc1 (centres undefined)	.	.	.	94	.
O=C(Nc1nc(-c2ccccc2)c(-c2ccccc2)s1)c1ccc(S(=O)(=O)N(CCCl)CCCl)cc1	.	.	.	74	.
O=C(COc1ccc(Cl)cc1)N1CCN(Cc2ccccc2)CC1	.	.	.	.	.
CCOC(=O)C1=C(N)Oc2cc(C)oc(=O)c2C12C(=O)N1c3c(cc(OC)cc32)C(C)=CC1(C)C (centres undefined)	.	.	/	.	.
Cc1ccc(C)c(OCC(=O)N2CCN(Cc3ccc4c(c3)OCO4)CC2)c1	.	.	.	.	.
O=C(N/N=C/c1c(O)n(Cc2ccc(F)cc2)c(=O)[nH]c1=O)c1ccccc1O	14	.	.	.	.

Compound activity: PubChem BioAssay, several laboratories
